Measured values from ChEMBL document CHEMBL3994579, “Synthesis and antibacterial activity of novel 3-O-descladinosylazithromycin derivatives” (2017).
≈ marks a conversion by molar mass, not a printed value.

Experiments:
Type in all cases: functional
[1] = tested on: Staphylococcus aureus; assay: Antibacterial activity against erythromycin-susceptible Staphylococcus aureus ATCC 25923 by broth microdilution method
How it was run: (§1)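 MICs were determined in vitro by broth microdilution following the NCCL-recommended method. Azithromycin and clarithromycin were run alongside as reference antibiotics on the same strain panel.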

[2] = tested on: Escherichia coli; assay: Antibacterial activity against penicillin-susceptible Escherichia coli ATCC 25922 by broth microdilution method; how it was run: as §1
[3] = tested on: Streptococcus pyogenes; assay: Antibacterial activity against erythromycin-susceptible Streptococcus pyogenes clinical isolate by broth microdilution method; how it was run: as §1
[4] = tested on: Pseudomonas aeruginosa; assay: Antibacterial activity against penicillin-susceptible Pseudomonas aeruginosa ATCC 27853 by broth microdilution method; how it was run: as §1
[5] = tested on: Bacillus subtilis; assay: Antibacterial activity against erythromycin/penicillin-susceptible Bacillus subtilis ATCC 9372 by broth microdilution method; how it was run: as §1
[6] = tested on: Staphylococcus epidermidis; assay: Antibacterial activity against penicillin-resistant Staphylococcus epidermidis clinical isolate by broth microdilution method
How it was run: (§2)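 Broth microdilution per NCCL recommendation, read as minimal inhibitory concentration, run alongside azithromycin and clarithromycin references. Strains: S. pneumoniae B1 (erythromycin-resistant, ermB), A22072 (erythromycin-resistant, mefA), AB11 (erythromycin-resistant, erm and mef); S. aureus ATCC29213 ([…]); S. epidermidis clinical isolate (penicillin-resistant, not characterized).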

[7] = tested on: Staphylococcus aureus; assay: Antibacterial activity against […] Staphylococcus aureus ATCC 29213 by broth microdilution method; how it was run: as §2
[8] = tested on: Streptococcus pneumoniae; assay: Antibacterial activity against erythromycin-resistant Streptococcus pneumoniae B1 expressing ermB gene by broth microdilution method; how it was run: as §2
[9] = tested on: Streptococcus pneumoniae; assay: Antibacterial activity against erythromycin-resistant Streptococcus pneumoniae A22072 expressing mefA gene by broth microdilution method; how it was run: as §2
[10] = tested on: Streptococcus pneumoniae; assay: Antibacterial activity against erythromycin-resistant Streptococcus pneumoniae AB11 expressing ermB/mefA genes by broth microdilution method; how it was run: as §2
[11] = tested on: Streptococcus pyogenes; assay: Antibacterial activity against erythromycin-resistant Streptococcus pyogenes R1 clinical isolate by broth microdilution method
[12] = tested on: Streptococcus pyogenes; assay: Potency index, ratio of azithromycin MIC to test compound MIC for erythromycin-resistant Streptococcus pyogenes R1 clinical isolate
[13] = tested on: Streptococcus pyogenes; assay: Potency index, ratio of clarithromycin MIC to test compound MIC for erythromycin-resistant Streptococcus pyogenes R1 clinical isolate
[14] = tested on: Streptococcus pneumoniae; assay: Potency index, ratio of azithromycin MIC to test compound MIC for erythromycin-resistant Streptococcus pneumoniae B1 expressing ermB gene
[15] = tested on: Streptococcus pneumoniae; assay: Potency index, ratio of clarithromycin MIC to test compound MIC for erythromycin-resistant Streptococcus pneumoniae B1 expressing ermB gene
[16] = tested on: Streptococcus pneumoniae; assay: Potency index, ratio of azithromycin MIC to test compound MIC for erythromycin-resistant Streptococcus pneumoniae A22072 expressing mefA gene
[17] = tested on: Streptococcus pneumoniae; assay: Potency index, ratio of clarithromycin MIC to test compound MIC for erythromycin-resistant Streptococcus pneumoniae A22072 expressing mefA gene
[18] = tested on: Streptococcus pneumoniae; assay: Potency index, ratio of azithromycin MIC to test compound MIC for erythromycin-resistant Streptococcus pneumoniae AB11 expressing ermB/mefA genes
[19] = tested on: Streptococcus pneumoniae; assay: Potency index, ratio of clarithromycin MIC to test compound MIC for erythromycin-resistant Streptococcus pneumoniae AB11 expressing ermB/mefA genes

Row | SMILES | MIC [1] [µg/mL] | MIC [2] [µg/mL] | MIC [3] [µg/mL] | MIC [4] [µg/mL] | MIC [5] [µg/mL] | MIC [6] [µg/mL] | MIC [7] [µg/mL] | MIC [8] [µg/mL] | MIC [9] [µg/mL] | MIC [10] [µg/mL] | MIC [11] [µg/mL] | Ratio [12] | Ratio [13] | Ratio [14] | Ratio [15] | Ratio [16] | Ratio [17] | Ratio [18] | Ratio [19]
1 | CCCCCCNC(=O)O[C@H]1[C@H](C)[C@@H](O[C@@H]2O[C@H](C)C[C@H](N(C)C)[C@H]2OC(C)=O)[C@](C)(O)C[C@@H](C)CN(C)[C@H](C)[C@H]2OC(=O)O[C@]2(C)[C@@H](CC)OC(=O)[C@@H]1C | 16 (≈ 20.4 µM) | 128 (≈ 163 µM) | 4 (≈ 5.09 µM) | 128 (≈ 163 µM) | 8 (≈ 10.2 µM) | 16 (≈ 20.4 µM) | 32 (≈ 40.7 µM) | 64 (≈ 81.4 µM) | 64 (≈ 81.4 µM) | 16 (≈ 20.4 µM) | 32 (≈ 40.7 µM) | 8 | 8 |  |  |  |  |  | 
2 | CC[C@H]1OC(=O)[C@H](C)[C@@H](OC(=O)Nc2cccc(C)c2)[C@H](C)[C@@H](O[C@@H]2O[C@H](C)C[C@H](N(C)C)[C@H]2O)[C@](C)(O)C[C@@H](C)CN(C)[C@H](C)[C@@H](OC(=O)NCc2ccc(C)cc2)[C@]1(C)O | 8 (≈ 9.18 µM) | 64 (≈ 73.5 µM) | 4 (≈ 4.59 µM) | 64 (≈ 73.5 µM) | 8 (≈ 9.18 µM) | 4 (≈ 4.59 µM) | 128 (≈ 147 µM) | 64 (≈ 73.5 µM) | 32 (≈ 36.7 µM) | 16 (≈ 18.4 µM) | 32 (≈ 36.7 µM) |  |  |  |  |  |  |  | 
3 | CC[C@H]1OC(=O)[C@H](C)[C@@H](OC(=O)Nc2cccc(C)c2)[C@H](C)[C@@H](O[C@@H]2O[C@H](C)C[C@H](N(C)C)[C@H]2O)[C@](C)(O)C[C@@H](C)CN(C)[C@H](C)[C@@H](OC(=O)NCc2ccccc2Cl)[C@]1(C)O | 2 (≈ 2.24 µM) | 64 (≈ 71.8 µM) | 0.03 (≈ 0.0336 µM) | 64 (≈ 71.8 µM) | 4 (≈ 4.49 µM) | 0.25 (≈ 0.28 µM) | 64 (≈ 71.8 µM) | 8 (≈ 8.97 µM) | 0.5 (≈ 0.561 µM) | 4 (≈ 4.49 µM) | 32 (≈ 35.9 µM) |  |  | 8 - 256 | 8 - 256 | 8 | 8 - 256 | 8 - 256 | 8 - 256
4 | CC[C@H]1OC(=O)[C@H](C)[C@@H](O)[C@H](C)[C@@H](O[C@@H]2O[C@H](C)C[C@H](N(C)C)[C@H]2OC(=O)n2ccnc2)[C@](C)(O)C[C@@H](C)CN(C)[C@H](C)[C@H]2OC(=O)O[C@@]21C | 64 (≈ 90 µM) | 64 (≈ 90 µM) | 8 (≈ 11.3 µM) | 64 (≈ 90 µM) | 128 (≈ 180 µM) | 32 (≈ 45 µM) | 128 (≈ 180 µM) | 256 (≈ 360 µM) | 128 (≈ 180 µM) | 32 (≈ 45 µM) | 256 (≈ 360 µM) |  |  |  |  |  |  |  | 
5 | CC[C@H]1OC(=O)[C@H](C)[C@@H](OC(=O)Nc2ccccc2C)[C@H](C)[C@@H](O[C@@H]2O[C@H](C)C[C@H](N(C)C)[C@H]2O)[C@](C)(O)C[C@@H](C)CN(C)[C@H](C)[C@H]2OC(=O)O[C@@]21C | 4 (≈ 5.33 µM) | 64 (≈ 85.3 µM) | 0.5 (≈ 0.667 µM) | 64 (≈ 85.3 µM) | 2 (≈ 2.67 µM) | 4 (≈ 5.33 µM) | 32 (≈ 42.7 µM) | 32 (≈ 42.7 µM) | 4 (≈ 5.33 µM) | 1 (≈ 1.33 µM) | 32 (≈ 42.7 µM) |  |  |  |  |  |  | 256 | 128
6 | CC[C@H]1OC(=O)[C@H](C)[C@@H](OC(=O)Nc2ccccc2)[C@H](C)[C@@H](O[C@@H]2O[C@H](C)C[C@H](N(C)C)[C@H]2O)[C@](C)(O)C[C@@H](C)CN(C)[C@H](C)[C@H]2OC(=O)O[C@@]21C | 2 (≈ 2.72 µM) | 128 (≈ 174 µM) | 0.25 (≈ 0.34 µM) | 128 (≈ 174 µM) | 4 (≈ 5.44 µM) | 4 (≈ 5.44 µM) | 128 (≈ 174 µM) | 16 (≈ 21.7 µM) | 16 (≈ 21.7 µM) | 16 (≈ 21.7 µM) | 8 (≈ 10.9 µM) | 32 | 32 | 16 | 16 |  |  |  | 
7 | CC[C@H]1OC(=O)[C@H](C)[C@@H](OC(=O)Nc2ccccc2)[C@H](C)[C@@H](O[C@@H]2O[C@H](C)C[C@H](N(C)C)[C@H]2O)[C@](C)(O)C[C@@H](C)CN(C)[C@H](C)[C@@H](OC(=O)NCc2ccccc2)[C@]1(C)O | 32 (≈ 38 µM) | 64 (≈ 75.9 µM) | 2 (≈ 2.37 µM) | 64 (≈ 75.9 µM) | 8 (≈ 9.49 µM) | 32 (≈ 38 µM) | 128 (≈ 152 µM) | 128 (≈ 152 µM) | 16 (≈ 19 µM) | 2 (≈ 2.37 µM) | 64 (≈ 75.9 µM) |  |  |  |  |  |  |  | 
8 | CC[C@H]1OC(=O)[C@H](C)[C@@H](OC(=O)Nc2cccc(C)c2)[C@H](C)[C@@H](O[C@@H]2O[C@H](C)C[C@H](N(C)C)[C@H]2O)[C@](C)(O)C[C@@H](C)CN(C)[C@H](C)[C@@H](OC(=O)NCc2ccc(OC)cc2)[C@]1(C)O | 16 (≈ 18 µM) | 128 (≈ 144 µM) | 1 (≈ 1.13 µM) | 128 (≈ 144 µM) | 16 (≈ 18 µM) | 32 (≈ 36.1 µM) | 128 (≈ 144 µM) | 128 (≈ 144 µM) | 8 (≈ 9.02 µM) | 16 (≈ 18 µM) | 128 (≈ 144 µM) |  |  |  |  |  |  |  | 
9 | CC[C@H]1OC(=O)[C@H](C)[C@@H](OC(=O)Nc2ccccc2C)[C@H](C)[C@@H](O[C@@H]2O[C@H](C)C[C@H](N(C)C)[C@H]2O)[C@](C)(O)C[C@@H](C)CN(C)[C@H](C)[C@@H](OC(=O)NCc2ccccc2)[C@]1(C)O | 1 (≈ 1.17 µM) | 64 (≈ 74.7 µM) | 0.03 (≈ 0.035 µM) | 64 (≈ 74.7 µM) | 2 (≈ 2.33 µM) | 0.25 (≈ 0.292 µM) | 32 (≈ 37.3 µM) | 32 (≈ 37.3 µM) | 0.25 (≈ 0.292 µM) | 2 (≈ 2.33 µM) | 128 (≈ 149 µM) |  |  | 8 - 256 | 8 - 256 | 16 | 8 - 256 | 8 - 256 | 8 - 256
10 | CC[C@H]1OC(=O)[C@H](C)[C@@H](O[C@H]2C[C@@](C)(OC)[C@@H](O)[C@H](C)O2)[C@H](C)[C@@H](O[C@@H]2O[C@H](C)C[C@H](N(C)C)[C@H]2O)[C@](C)(O)C[C@@H](C)CN(C)[C@H](C)[C@@H](O)[C@]1(C)O [AZITHROMYCIN] | 0.25 (≈ 0.334 µM) | 64 (≈ 85.4 µM) | 0.03 (≈ 0.0401 µM) | 32 (≈ 42.7 µM) | 1 (≈ 1.34 µM) | 0.25 (≈ 0.334 µM) | 4 (≈ 5.34 µM) | 256 (≈ 342 µM) | 4 (≈ 5.34 µM) | 256 (≈ 342 µM) | 256 (≈ 342 µM) |  |  |  |  |  |  |  | 
11 | CC[C@H]1OC(=O)[C@H](C)[C@@H](O[C@H]2C[C@@](C)(OC)[C@@H](O)[C@H](C)O2)[C@H](C)[C@@H](O[C@@H]2O[C@H](C)C[C@H](N(C)C)[C@H]2O)[C@](C)(OC)C[C@@H](C)C(=O)[C@H](C)[C@@H](O)[C@]1(C)O [CLARITHROMYCIN] | 0.25 (≈ 0.334 µM) | 32 (≈ 42.8 µM) | 0.03 (≈ 0.0401 µM) | 64 (≈ 85.6 µM) | 0.25 (≈ 0.334 µM) | 0.25 (≈ 0.334 µM) | 32 (≈ 42.8 µM) | 256 (≈ 342 µM) | 2 (≈ 2.67 µM) | 128 (≈ 171 µM) | 256 (≈ 342 µM) |  |  |  |  |  |  |  | 
